# According to ChEMBL document CHEMBL4689842, “EUbOPEN Chemogenomics Library wave 1” (2021):
# Experiments:
# Type in all cases: toxicity, cell-based
# U2OS [1] = assay: Multiplex assay against U2OS; conditions: human
# How it was run: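 Live cells were stained at seeding with Hoechst33342, BioTracker Green Microtubule Cytoskeleton Dye, MitoTracker Red and Annexin V Alexa Fluor 680, then imaged on a CQ1 microscope at 37°C and 5% CO2 after compound addition. CellPathfinder machine-learning gating split cells into Hoechst high-intensity objects or normal cells. Normal cells were split into healthy, pyknosed or fragmented nuclei, and pyknosed cells into mitotic or apoptotic. Tubulin, mitochondrial-mass and membrane-permeability phenotypes are per cents of healthy-nucleus cells.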
# Fibroblast = assay: Incucyte cell viability with human fibroblast; conditions: 10 µM, compound concentration 10 uM; note: filed as whole numbers so only -1 and 0 and 1 occur
# U2OS [2] = assay: Incucyte cell viability with U2OS; conditions: human, 10 µM, compound concentration 10 uM; note: filed as whole numbers so only -1 and 0 and 1 occur
# HEK-293T = assay: Incucyte cell viability with HEK293T; conditions: human, 10 µM, compound concentration 10 uM; note: filed as whole numbers so only -1 and 0 and 1 occur
# [3] = 12 h, 1 µM, compound concentration 1 uM, replicate 1
# [4] = 12 h, 1 µM, compound concentration 1 uM, replicate 2
# [5] = 12 h, 10 µM, compound concentration 10 uM, replicate 1
# [6] = 12 h, 10 µM, compound concentration 10 uM, replicate 2
# [7] = 24 h, 1 µM, compound concentration 1 uM, replicate 1
# [8] = 24 h, 1 µM, compound concentration 1 uM, replicate 2
# [9] = 24 h, 10 µM, compound concentration 10 uM, replicate 1
# [10] = 24 h, 10 µM, compound concentration 10 uM, replicate 2
# [11] = 48 h, 1 µM, compound concentration 1 uM, replicate 1
# [12] = 48 h, 1 µM, compound concentration 1 uM, replicate 2
# [13] = 48 h, 10 µM, compound concentration 10 uM, replicate 1
# [14] = 48 h, 10 µM, compound concentration 10 uM, replicate 2
# [15] = 0 h, replicate number 2, timepoint 0 hours
# [16] = 6 h, replicate number 1, timepoint 6 hours
# [17] = 12 h, replicate number 1, timepoint 12 hours
# [18] = 18 h, replicate number 1, timepoint 18 hours
# [19] = 24 h, replicate number 1, timepoint 24 hours
compound,measurement,setting,value
CCCc1cc(C)[nH]c(=O)c1CNC(=O)c1cc(-c2ccc(N3CCN(C(C)C)CC3)nc2)cc2c1cnn2C(C)C,Population Apoptotic (%),U2OS [1]; [3],64%
same,Population Fragmented Nuclei (%),U2OS [1]; [3],21%
same,Population Healthy Nuclei (%),U2OS [1]; [3],53%
same,Population Hoechst High Intensity Objects (%),U2OS [1]; [3],15%
same,Population Membrane Permeable-Phenotype (%),U2OS [1]; [3],13%
same,Population Mitochondria Different-Phenotype (%),U2OS [1]; [3],81%
same,Population Mitotic Cells (%),U2OS [1]; [3],35%
same,Population Normal (%),U2OS [1]; [3],84%
same,Population Pyknosed Nuclei (%),U2OS [1]; [3],24%
same,Population Tubulin-Different-Phenotype (%),U2OS [1]; [3],81%
same,Total Cell Count,U2OS [1]; [3],124
same,Population Apoptotic (%),U2OS [1]; [4],20%
same,Population Fragmented Nuclei (%),U2OS [1]; [4],19%
same,Population Healthy Nuclei (%),U2OS [1]; [4],70%
same,Population Hoechst High Intensity Objects (%),U2OS [1]; [4],10%
same,Population Membrane Permeable-Phenotype (%),U2OS [1]; [4],8%
same,Population Mitochondria Different-Phenotype (%),U2OS [1]; [4],91%
same,Population Mitotic Cells (%),U2OS [1]; [4],80%
same,Population Normal (%),U2OS [1]; [4],89%
same,Population Pyknosed Nuclei (%),U2OS [1]; [4],9%
same,Population Tubulin-Different-Phenotype (%),U2OS [1]; [4],94%
same,Total Cell Count,U2OS [1]; [4],56
same,Population Apoptotic (%),U2OS [1]; [5],70%
same,Population Fragmented Nuclei (%),U2OS [1]; [5],24%
same,Population Healthy Nuclei (%),U2OS [1]; [5],49%
same,Population Hoechst High Intensity Objects (%),U2OS [1]; [5],8%
same,Population Membrane Permeable-Phenotype (%),U2OS [1]; [5],64%
same,Population Mitotic Cells (%),U2OS [1]; [5],29%
same,Population Normal (%),U2OS [1]; [5],91%
same,Population Pyknosed Nuclei (%),U2OS [1]; [5],26%
same,Population Tubulin-Different-Phenotype (%),U2OS [1]; [5],98%
same,Total Cell Count,U2OS [1]; [5],82
same,Population Apoptotic (%),U2OS [1]; [6],85%
same,Population Fragmented Nuclei (%),U2OS [1]; [6],13%
same,Population Healthy Nuclei (%),U2OS [1]; [6],47%
same,Population Hoechst High Intensity Objects (%),U2OS [1]; [6],5%
same,Population Membrane Permeable-Phenotype (%),U2OS [1]; [6],79%
same,Population Mitochondria Different-Phenotype (%),U2OS [1]; [6],100%
same,Population Mitotic Cells (%),U2OS [1]; [6],14%
same,Population Normal (%),U2OS [1]; [6],94%
same,Population Pyknosed Nuclei (%),U2OS [1]; [6],38%
same,Population Tubulin-Different-Phenotype (%),U2OS [1]; [6],100%
same,Total Cell Count,U2OS [1]; [6],57
same,Population Apoptotic (%),U2OS [1]; [7],71%
same,Population Fragmented Nuclei (%),U2OS [1]; [7],18%
same,Population Healthy Nuclei (%),U2OS [1]; [7],60%
same,Population Hoechst High Intensity Objects (%),U2OS [1]; [7],13%
same,Population Membrane Permeable-Phenotype (%),U2OS [1]; [7],20%
same,Population Mitochondria Different-Phenotype (%),U2OS [1]; [7],89%
same,Population Mitotic Cells (%),U2OS [1]; [7],28%
same,Population Normal (%),U2OS [1]; [7],86%
same,Population Pyknosed Nuclei (%),U2OS [1]; [7],21%
same,Population Tubulin-Different-Phenotype (%),U2OS [1]; [7],79%
same,Total Cell Count,U2OS [1]; [7],132
same,Population Apoptotic (%),U2OS [1]; [8],33%
same,Population Fragmented Nuclei (%),U2OS [1]; [8],20%
same,Population Healthy Nuclei (%),U2OS [1]; [8],51%
same,Population Hoechst High Intensity Objects (%),U2OS [1]; [8],10%
same,Population Membrane Permeable-Phenotype (%),U2OS [1]; [8],10%
same,Population Mitochondria Different-Phenotype (%),U2OS [1]; [8],78%
same,Population Mitotic Cells (%),U2OS [1]; [8],66%
same,Population Normal (%),U2OS [1]; [8],90%
same,Population Pyknosed Nuclei (%),U2OS [1]; [8],27%
same,Population Tubulin-Different-Phenotype (%),U2OS [1]; [8],82%
same,Total Cell Count,U2OS [1]; [8],53
same,Population Apoptotic (%),U2OS [1]; [9],88%
same,Population Fragmented Nuclei (%),U2OS [1]; [9],23%
same,Population Healthy Nuclei (%),U2OS [1]; [9],36%
same,Population Membrane Permeable-Phenotype (%),U2OS [1]; [9],80%
same,Population Mitotic Cells (%),U2OS [1]; [9],11%
same,Population Pyknosed Nuclei (%),U2OS [1]; [9],39%
same,Total Cell Count,U2OS [1]; [9],75
same,Population Apoptotic (%),U2OS [1]; [10],91%
same,Population Fragmented Nuclei (%),U2OS [1]; [10],8%
same,Population Healthy Nuclei (%),U2OS [1]; [10],48%
same,Population Hoechst High Intensity Objects (%),U2OS [1]; [10],9%
same,Population Membrane Permeable-Phenotype (%),U2OS [1]; [10],85%
same,Population Mitochondria Different-Phenotype (%),U2OS [1]; [10],100%
same,Population Mitotic Cells (%),U2OS [1]; [10],8%
same,Population Normal (%),U2OS [1]; [10],90%
same,Population Pyknosed Nuclei (%),U2OS [1]; [10],42%
same,Population Tubulin-Different-Phenotype (%),U2OS [1]; [10],100%
same,Total Cell Count,U2OS [1]; [10],60
same,Population Apoptotic (%),U2OS [1]; [11],70%
same,Population Fragmented Nuclei (%),U2OS [1]; [11],23%
same,Population Healthy Nuclei (%),U2OS [1]; [11],56%
same,Population Hoechst High Intensity Objects (%),U2OS [1]; [11],10%
same,Population Membrane Permeable-Phenotype (%),U2OS [1]; [11],18%
same,Population Mitochondria Different-Phenotype (%),U2OS [1]; [11],83%
same,Population Mitotic Cells (%),U2OS [1]; [11],29%
same,Population Normal (%),U2OS [1]; [11],89%
same,Population Pyknosed Nuclei (%),U2OS [1]; [11],20%
same,Population Tubulin-Different-Phenotype (%),U2OS [1]; [11],77%
same,Total Cell Count,U2OS [1]; [11],142
same,Population Apoptotic (%),U2OS [1]; [12],46%
same,Population Fragmented Nuclei (%),U2OS [1]; [12],22%
same,Population Healthy Nuclei (%),U2OS [1]; [12],59%
same,Population Hoechst High Intensity Objects (%),U2OS [1]; [12],12%
same,Population Membrane Permeable-Phenotype (%),U2OS [1]; [12],27%
same,Population Mitochondria Different-Phenotype (%),U2OS [1]; [12],72%
same,Population Mitotic Cells (%),U2OS [1]; [12],53%
same,Population Normal (%),U2OS [1]; [12],87%
same,Population Pyknosed Nuclei (%),U2OS [1]; [12],18%
same,Population Tubulin-Different-Phenotype (%),U2OS [1]; [12],74%
same,Total Cell Count,U2OS [1]; [12],65
same,Population Apoptotic (%),U2OS [1]; [13],95%
same,Population Fragmented Nuclei (%),U2OS [1]; [13],26%
same,Population Healthy Nuclei (%),U2OS [1]; [13],15%
same,Population Hoechst High Intensity Objects (%),U2OS [1]; [13],14%
same,Population Membrane Permeable-Phenotype (%),U2OS [1]; [13],89%
same,Population Mitochondria Different-Phenotype (%),U2OS [1]; [13],100%
same,Population Mitotic Cells (%),U2OS [1]; [13],4%
same,Population Normal (%),U2OS [1]; [13],85%
same,Population Pyknosed Nuclei (%),U2OS [1]; [13],57%
same,Population Tubulin-Different-Phenotype (%),U2OS [1]; [13],100%
same,Total Cell Count,U2OS [1]; [13],95
same,Population Apoptotic (%),U2OS [1]; [14],100%
same,Population Fragmented Nuclei (%),U2OS [1]; [14],13%
same,Population Healthy Nuclei (%),U2OS [1]; [14],37%
same,Population Hoechst High Intensity Objects (%),U2OS [1]; [14],16%
same,Population Membrane Permeable-Phenotype (%),U2OS [1]; [14],96%
same,Population Mitotic Cells (%),U2OS [1]; [14],0%
same,Population Normal (%),U2OS [1]; [14],83%
same,Population Pyknosed Nuclei (%),U2OS [1]; [14],49%
same,Total Cell Count,U2OS [1]; [14],82
same,Growth Rate,Fibroblast; [15],0
same,Growth Rate,Fibroblast; [16],0
same,Growth Rate,Fibroblast; [17],0
same,Growth Rate,"Fibroblast; 12 h, replicate number 2, timepoint 12 hours",1
same,Growth Rate,Fibroblast; [18],0
same,Growth Rate,Fibroblast; [19],0
same,Growth Rate,U2OS [2]; [15],0
same,Growth Rate,U2OS [2]; [16],1
same,Growth Rate,U2OS [2]; [17],1
same,Growth Rate,U2OS [2]; [18],0
same,Growth Rate,U2OS [2]; [19],0
same,Growth Rate,"U2OS [2]; 24 h, replicate number 2, timepoint 24 hours",1
same,Growth Rate,HEK-293T; [16],0
same,Growth Rate,HEK-293T; [17],0
same,Growth Rate,HEK-293T; [18],0
same,Growth Rate,HEK-293T; [19],0
